# Assay results pooled from the literature.
# Each line is one published result; the experiments were not run side by side.
# Cell line: MRC5
# Read-out: cell growth or viability
SMILES,assay,conditions,measurement,result
O=C(C=C[c-]1cccc1)c1ccc[nH]1.[Fe+2].c1cc[cH-]c1,MTT,100 µM,viability,~100%
COc1ccc(CN2C[C@H]3CC[C@@H]4[C@]5(C)COC(C)(C)O[C@@H]5CC[C@@]4(C)[C@@H]3C[C@@H]2C2=CCOC2=O)cc1,ATP luminescence,"25 µM, 72 h",cell death,5.1%
CC(C)=CCC/C(C)=C/COc1ccc2ccc(=O)oc2c1,MTT,24 h,IC50,68.9 µM
COC(=O)N[C@H](C(=O)N1CCC[C@H]1c1nc(-c2ccc(-c3ccc(-c4c[nH]c([C@@H]5CCCN5C(=O)[C@@H](NC(=O)OC)C(C)C)n4)cc3)cc2)c[nH]1)C(C)C,,5 days,CC50,29 µM
Cc1cn([C@@H]2C[C@H](O)[C@@H](CNC(=O)Nc3ccc(OCc4ccccc4)cc3)O2)c(=O)[nH]c1=O,,,CC50,> 50 µM
COc1c2ccoc2c(OCC=C(C)C)c2oc(=O)ccc12,MTT,24 h,IC50,> 100 µM
Cc1cn([C@@H]2C[C@H](O)[C@@H](CNC(=O)Nc3ccc(N4CCCCC4)cc3)O2)c(=O)[nH]c1=O,,,CC50,> 50 µM
CCCCN1C[C@H]2CC[C@@H]3[C@](C)(COC(C)=O)[C@H](OC(C)=O)CC[C@@]3(C)[C@@H]2C[C@@H]1C1=CCOC1=O,ATP luminescence,"25 µM, 72 h",cell death,-6%
